Here are results for three compounds from ChEMBL document CHEMBL3352052, “Bioactive metabolites from Chaetomium aureum: structure elucidation and inhibition of the Hsp90 machine chaperoning activity” (Bioorg Med Chem, 2015).

The subject of assay [1] is LNCaP. Nature of the assay: Cytotoxicity against human LNCAP cells assessed as cell survival at 10 to 20 uM by MTS assay. The format is functional, cell-based. (In general: Tetrazolium assays rely on reduction of a dye to a coloured formazan, in cell work by metabolically active cells.)
Assay [2] relates to HeLa. Nature of the assay: Cytotoxicity against human HeLa cells assessed as cell survival at 10 to 20 uM by MTS assay. The format is functional, cell-based.
The subject of assay [3] is Hs-578T. The assay can be described thus: Induction of Hsp70 overexpression in human Hs578T cells at 10 to 20 uM by Western blot analysis. The assay is classed as functional, cell-based. Put shortly:
(§1)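 Hs578T cells seeded in 6-well plates, treated the next day for 48 h, with medium and drug at the same concentration replaced every 24 h. Cells were harvested at 48 h and lysed, and 10 μg protein lysate was analysed by Western blot with specific antibodies, including rabbit anti-total GR.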
(Immunoblotting shows a protein as a band on a membrane.)

For assay [4], the system named is MCF7. The assay can be described thus: Cytotoxicity against human MCF7 cells assessed as cell survival at 10 to 20 uM by MTS assay. The assay is classed as functional, cell-based.
For assay [5], the species on record is Oryctolagus cuniculus. The assay can be described thus: Inhibition of Hsp90 chaperoning activity in rabbit reticulocyte lysate assessed as progesterone receptor hormone binding activity by liquid scintillation counting analysis. Put shortly: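 Purified PR was bound to PR22 antibody-protein A-sepharose beads and mildly heat-denatured. Then 0.1 μM [3H]-progesterone was added for 3 h on ice, beads washed three times, and bound hormone counted by liquid scintillation.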

Assay [6] relates to MDA-MB-231. The assay can be described thus: Cytotoxicity against human MDA-MB-231 cells assessed as cell survival at 10 to 20 uM by MTS assay. The assay is classed as functional, cell-based.
For assay [7], the system named is MDA-MB-453. The assay can be described thus: Cytotoxicity against human MDA-MB-453 cells assessed as cell survival at 10 to 20 uM by MTS assay. The assay is classed as functional, cell-based.
Assay [8] concerns Hs-578T. Nature of the assay: Cytotoxicity against human Hs578T cells assessed as cell survival at 10 to 20 uM by MTS assay. The assay is classed as functional, cell-based.
The subject of assay [9] is Hs-578T. Nature of the assay: Induction of Hsp40 degradation in human Hs578T cells at 10 to 20 uM by Western blot analysis. The assay is classed as functional, cell-based. Put shortly:
as §1

Assay [10] deals with Hs-578T. The assay can be described thus: Induction of glucocorticoid receptor degradation in human Hs578T cells at 10 to 20 uM by Western blot analysis. The assay is classed as functional, cell-based. Put shortly:
as §1

Assay [11] has as its system LNCaP. Nature of the assay: Cytotoxicity against human LNCAP cells assessed as cell survival at 10 to 20 uM after 48 hrs by MTS assay. The format is functional, cell-based.
The test system of assay [12] is Hs-578T. Nature of the assay: Cytotoxicity against human Hs578T cells assessed as cell survival at 10 to 20 uM after 48 hrs by MTS assay. The format is functional, cell-based.
Assay [13] relates to MDA-MB-231. The assay can be described thus: Cytotoxicity against human MDA-MB-231 cells assessed as cell survival at 10 to 20 uM after 48 hrs by MTS assay. The format is functional, cell-based.

Activity calls are given as the source filed them. No cut-off for these calls is given here.

Consider `CC[C@H](C)/C=C(C)/C=C/C1=CC2=C(Cl)C(=O)[C@](C)(OC(C)=O)C(=O)C2=CO1`, for which the outcome in assay [1], in assay [2], in assay [4], in assay [6], in assay [7] and in assay [8] was inactive. The outcome in assay [3], in assay [9] and in assay [10] was Active. Further, the inhibition result in assay [5] is “Active”.
Consider `C=CCNC1=C2C[C@@H](C)C[C@H](OC)[C@H](O)[C@@H](C)/C=C(\C)[C@H](OC(N)=O)[C@@H](OC)/C=C\C=C(/C)C(=O)NC(=CC1=O)C2=O`, for which, in assay [5], the inhibition entry is “Active”.
For the compound `CC[C@H](C)/C=C(C)/C=C/C1=CC2=C(Cl)C(=O)[C@](C)(O)C(=O)C2=CO1`, the inhibition result in [5], in assay [11], in [12] and in assay [13] was “Active” in each case.
